ChEMBL document CHEMBL1151862, “Quaternary ammonium N,N-dichloroamines as topical, antimicrobial agents” (Bioorg Med Chem Lett, 2009)
≈ marks a conversion by molar mass, not a printed value.

Tests used:
[1] = Stability in water assessed as half life at pH 4 at 40 degC; format: physicochemical
[2] = system: Staphylococcus aureus; assay: Antibacterial activity against Staphylococcus aureus ATCC 29213 after 1 hr by CLSI M26-A based method at room temperature; format: functional; conditions: ATCC 29213, 1 h
In short: (§1)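 Minimum bactericidal (bacteria) or fungicidal (C. albicans) concentration was determined by a modified CLSI M26-A method. Isotonic saline at pH 4 replaced Mueller–Hinton broth because chlorine reacts with broth components. Exposure was shortened from 16–20 h at 35 °C to 1 h at room temperature.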

[3] = system: Escherichia coli; assay: Antibacterial activity against Escherichia coli ATCC 25922 after 1 hr by CLSI M26-A based method at room temperature; format: functional; conditions: ATCC 25922, 1 h; in short: as §1
[4] = system: Candida albicans; assay: Antifungal activity against Candida albicans ATCC 10231 after 1 hr by CLSI M26-A based method at room temperature; format: functional; conditions: ATCC 10231, 1 h; in short: as §1
[5] = Stability in saline solution assessed as half life at pH 4; format: physicochemical
In short: (§2)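 Aqueous half-life is reported in days. Media were saline at pH 4, phosphate at pH 7, and, for some analogs, 0.6% borate buffer at pH 7. Biological testing was limited to analogs with aqueous stability above 24 h at 40 °C.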

[6] = Stability in 0.6% borate buffer assessed as half life at pH 7; format: physicochemical; in short: as §2
[7] = Stability in phosphate buffer assessed as half life at pH 7; format: physicochemical; in short: as §2

Compound	half-life [1] [days]	MBC [2] [µg/mL]	MBC [3] [µg/mL]	MFC [4] [µg/mL]	half-life [5] [days]	half-life [6] [days]	half-life [7] [days]
CC(C)(CNC(=O)CCS(=O)(=O)O)N(Cl)Cl	0.5	–	–	–	–	–	–
C[n+]1ccc(CCC(C)(C)N(Cl)Cl)cc1.[Cl-]	–	8	2	1020	> 60	20	–
CC(C)(C[N+]1(C)CCCCC1)N(Cl)Cl.[Cl-]	–	16	8	64	> 122	–	100
Cc1nc(CC(C)(C)N(Cl)Cl)n(CCS(=O)(=O)O)n1	–	4 (≈ 12.1 µM)	4 (≈ 12.1 µM)	64 (≈ 193 µM)	46	–	50
CC(C)(Cc1nc(CS(=O)(=O)O)no1)N(Cl)Cl	–	2 (≈ 6.58 µM)	4 (≈ 13.2 µM)	16 (≈ 52.6 µM)	106	–	17
CC(C)(CS(=O)(=O)[O-])N(Cl)Cl.[Na+]	–	2	2	32	> 730	–	> 300
CC(C)(C[N+]1(C)CCOCC1)N(Cl)Cl.[Cl-]	–	–	–	–	< 1	–	< 1
Cc1nn(C)c(CC(C)(C)N(Cl)Cl)[n+]1C.[Cl-]	–	8	4	32	61	–	4
CC(C)(C[N+](C)(C)CCS(=O)(=O)O)N(Cl)Cl.[Cl-]	–	64	16	128	> 180	–	19
CC(C)(Cc1ncnn1CCS(=O)(=O)O)N(Cl)Cl	–	4 (≈ 12.6 µM)	2 (≈ 6.31 µM)	64 (≈ 202 µM)	21	–	23
CN(CC[N+](C)(C)C)C(=O)CC(C)(C)N(Cl)Cl.[Cl-]	–	16	2	32	4	–	6
CC(C)(CC(=O)NCCS(=O)(=O)O)N(Cl)Cl	–	8 (≈ 27.3 µM)	2 (≈ 6.82 µM)	64 (≈ 218 µM)	33	36	–
Cn1nc[n+](C)c1CC(C)(C)N(Cl)Cl.[Cl-]	–	4	2	16	67	–	5
CN(CCS(=O)(=O)O)C(=O)CC(C)(C)N(Cl)Cl	–	2 (≈ 6.51 µM)	1 (≈ 3.26 µM)	32 (≈ 104 µM)	1	–	1
CC(=O)N1CC[N+](C)(CC(C)(C)N(Cl)Cl)CC1.[Cl-]	–	64	16	> 1020	37	6	–
CC(C)(c1cn(CCS(=O)(=O)O)nn1)N(Cl)Cl	–	8 (≈ 26.4 µM)	4 (≈ 13.2 µM)	32 (≈ 106 µM)	10	–	5
CC(C)(COCCCS(=O)(=O)O)N(Cl)Cl	0.104	–	–	–	–	–	–
CC(C)(CC(=O)OCC[N+]1(C)CCCCC1)N(Cl)Cl.[Cl-]	–	4	2	–	> 72	–	7
C[S+](C)CC(C)(C)N(Cl)Cl.[Cl-]	–	8	4	128	> 67	–	1
CC(C)(CC(=O)OCCS(=O)(=O)O)N(Cl)Cl	> 95	–	–	–	–	–	–
CC(C)(C[N+](C)(C)C)N(Cl)Cl.[Cl-]	–	16	8	128	> 325	–	> 396
